Active and inactive are the calls of the source. The calls are words filed in the database; no cut-off is given here.
How the values were obtained:
[1] = Stability of the compound in DTT buffer at 50 uM and pH 7.2 measured after 1 to 17 hrs by mass spectra analysis; format: physicochemical; conditions: pH 7.2, 50 µM
Summary of the method: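 Peptide held in 1 mM dithiothreitol over several hours to follow its integrity.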

[2] = Metabolic stability in human serum at 25 uM measured up to 6 hrs; format: ADME
Bcl-2-related protein A1 = biological target: T1, Bcl-2-related protein A1 (Homo sapiens, UniProt Q16548); experiment: Inhibition of FITC-betaA-DIIRNIARHLAQVGDSMRSI-NH2 binding to recombinant human Bcl2A1 (1 to 152 residues) BH3 binding site expressed in Escherichia coli measured after 2 hrs by fluorescence polarization assay; conditions: for Ki: read-out: Ki(app)
T1 sequence (Q16548 whole entry): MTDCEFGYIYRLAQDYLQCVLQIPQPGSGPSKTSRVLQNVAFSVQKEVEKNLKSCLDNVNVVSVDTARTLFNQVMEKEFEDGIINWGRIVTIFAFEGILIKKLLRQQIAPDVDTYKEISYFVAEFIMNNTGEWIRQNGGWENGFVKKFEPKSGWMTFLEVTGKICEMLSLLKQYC
Summary of the method: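 Competitive fluorescence polarization: Bcl2A1 (15 nM) with FITC-Bid tracer (5 nM), protein/tracer 3:1 to keep fluorescence measurable, exposed to increasing peptide concentrations for 2 h. IC50 read from inhibition curves; apparent Ki derived from it.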

[3] = biological target: T2, Bcl-2-related protein A1 (Homo sapiens) (UniProt Q16548); experiment: Binding affinity to Bcl2A1 in human U937 cells assessed as Bcl2A1 modification at 5 to 50 uM measured after overnight incubation by Western blot analysis; format: cell-based; conditions: U-937
T2 sequence (whole entry): T1 sequence (Q16548 whole entry)
Summary of the method: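 Live U937 cells incubated with peptide for 24 h at 37 °C, then lysed. Covalent Bcl2A1 modification detected by Western blot.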

[4] = biological target: T2, Bcl-2-related protein A1 (Homo sapiens); conditions: 500 nM
[5] = biological target: T2, Bcl-2-related protein A1 (Homo sapiens); conditions: 500 nM; remark: listed apart in the source
[6] = biological target: T2, Bcl-2-related protein A1 (Homo sapiens); experiment: Binding affinity to recombinant human C-terminal His6-tagged Bcl2A1 (1 to 152 residues) expressed in Escherichia coli assessed as adduct formation at 25 uM measured after 5 hrs by LC-MS analysis
Summary of the method: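 Bcl2A1 (5 μM) reacted with electrophilic peptide (25 μM) at pH 7.2 for 5 h. Protein adducts analysed by mass spectrometry.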

[7] = Drug uptake in mitochondria of human U937 cells at 1 uM measured after 4 hrs using FITC-labeled compound by Hoechst and MitoTracker Deep Red dye-based confocal live cell microscopy; format: ADME; conditions: u-937, 4 h
Summary of the method: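 Live U937 lymphoma cells given FITC-labelled peptide (1 μM) for 4 h. Nuclei stained with Hoechst and mitochondria with MitoTracker; colocalization imaged by confocal microscopy.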

[8] = Cellular uptake in human U937 cells at 10 uM measured after 4 hrs by flow cytometry; format: ADME, cell-based; conditions: u-937, 4 h
[9] = biological target: T2, Bcl-2-related protein A1 (Homo sapiens); experiment: Reversible inhibition of FITC-betaA-DIIRNIARHLAQVGDSMRSI-NH2 binding to recombinant human Bcl2A1 (1 to 152 residues) BH3 binding site expressed in Escherichia coli preincubated for 1 hr with 2 fold diluted Bcl2A1 prior to FITC-betaA-DIIRNIARHLAQVGDSMRSI-NH2 addition measured every minute over 3.5 hrs by fluorescence polarization assay
Summary of the method: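 Bcl2A1 2-fold serially diluted (250 to 0.25 nM), preincubated 1 h with peptide at several protein/peptide ratios. FITC-Bid (5 nM) then added and fluorescence polarization recorded as titration binding curves. Buffer in place of peptide as control.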

[10] = biological target: T2, Bcl-2-related protein A1 (Homo sapiens); experiment: Binding affinity to Bcl2A1 (unknown origin) overexpressed in human HeLa cells at 50 uM measured after 24 hrs by Western blot analysis; format: cell-based

Stability [2] | IC50 (Bcl-2-related protein A1) | Ki (Bcl-2-related protein A1) | Activity [3] | Activity [6] | further results | Compound
Stable | 8.5 nM | < 0.1 nM | Active |  | Stability [1]: Stable; T1/2 [4]: 28 min; inhibition [5]: Active | C=CC(=O)NC[C@H](NC(=O)[C@@H](NC(C)=O)[C@@H](C)CC)C(=O)N[C@H](C(=O)N[C@@H](C)C(=O)N[C@@H](CCC(N)=O)C(=O)N[C@@H](CCC(=O)O)C(=O)N[C@@H](CC(C)C)C(=O)N[C@@H](CCCNC(=N)N)C(=O)N[C@@]1(C)CCCC=CCCC[C@@](C)(C(=O)N[C@@H](Cc2ccccc2)C(=O)N[C@@H](CC(N)=O)C(=O)N[C@@H](C)C(=O)N[C@@H](Cc2ccc(O)cc2)C(=O)N[C@@H](Cc2ccc(O)cc2)C(=O)N[C@@H](C)C(=O)N[C@@H](CCCNC(=N)N)C(=O)N[C@@H](CCCNC(=N)N)C(N)=O)NC(=O)[C@H](CC(=O)O)NC(=O)CNC(=O)[C@H]([C@@H](C)CC)NC1=O)[C@@H](C)CC
 |  |  |  | Active |  | C#CC(=O)NC[C@H](NC(=O)[C@@H](NC(C)=O)[C@@H](C)CC)C(=O)N[C@H](C(=O)N[C@@H](C)C(=O)N[C@@H](CCC(N)=O)C(=O)N[C@@H](CCC(=O)O)C(=O)N[C@@H](CC(C)C)C(=O)N[C@@H](CCCNC(=N)N)C(=O)N[C@@]1(C)CCCC=CCCC[C@@](C)(C(=O)N[C@@H](Cc2ccccc2)C(=O)N[C@@H](CC(N)=O)C(=O)N[C@@H](C)C(=O)N[C@@H](Cc2ccc(O)cc2)C(=O)N[C@@H](Cc2ccc(O)cc2)C(=O)N[C@@H](C)C(=O)N[C@@H](CCCNC(=N)N)C(=O)N[C@@H](CCCNC(=N)N)C(N)=O)NC(=O)[C@H](CC(=O)O)NC(=O)CNC(=O)[C@H]([C@@H](C)CC)NC1=O)[C@@H](C)CC
 |  |  |  |  | Drug uptake [7]: Active; Drug uptake [8]: Active | C=CC(=O)NC[C@H](NC(=O)[C@@H](NC(=O)CCCCCNC(=O)c1cc(N=C=S)ccc1-c1c2ccc(=O)cc-2oc2cc(O)ccc12)[C@@H](C)CC)C(=O)N[C@H](C(=O)N[C@@H](C)C(=O)N[C@@H](CCC(N)=O)C(=O)N[C@@H](CCC(=O)O)C(=O)N[C@@H](CC(C)C)C(=O)N[C@@H](CCCNC(=N)N)C(=O)N[C@@]1(C)CCCC=CCCC[C@@](C)(C(=O)N[C@@H](Cc2ccccc2)C(=O)N[C@@H](CC(N)=O)C(=O)N[C@@H](C)C(=O)N[C@@H](Cc2ccc(O)cc2)C(=O)N[C@@H](Cc2ccc(O)cc2)C(=O)N[C@@H](C)C(=O)N[C@@H](CCCNC(=N)N)C(=O)N[C@@H](CCCNC(=N)N)C(N)=O)NC(=O)[C@H](CC(=O)O)NC(=O)CNC(=O)[C@H]([C@@H](C)CC)NC1=O)[C@@H](C)CC
Stable | 110 nM | 32 nM | Active |  | inhibition [9]: Active; Activity [10]: Active | CC[C@H](C)[C@H](NC(C)=O)C(=O)N[C@@H](Cc1c[nH]c2ccccc12)C(=O)N[C@H](C(=O)N[C@@H](C)C(=O)N[C@@H](CCC(N)=O)C(=O)N[C@@H](CCC(=O)O)C(=O)N[C@@H](CC(C)C)C(=O)N[C@@H](CCCNC(=N)N)C(=O)N[C@@]1(C)CCCC=CCCC[C@@](C)(C(=O)N[C@@H](Cc2ccccc2)C(=O)N[C@@H](CC(N)=O)C(=O)N[C@@H](C)C(=O)N[C@@H](Cc2ccc(O)cc2)C(=O)N[C@@H](Cc2ccc(O)cc2)C(=O)N[C@@H](C)C(=O)N[C@@H](CCCNC(=N)N)C(=O)N[C@@H](CCCNC(=N)N)C(N)=O)NC(=O)[C@H](CC(=O)O)NC(=O)CNC(=O)[C@H]([C@@H](C)CC)NC1=O)[C@@H](C)CC
 |  |  |  | Active |  | CC[C@H](C)[C@H](NC(C)=O)C(=O)N[C@@H](CNC(=O)CCl)C(=O)N[C@H](C(=O)N[C@@H](C)C(=O)N[C@@H](CCC(N)=O)C(=O)N[C@@H](CCC(=O)O)C(=O)N[C@@H](CC(C)C)C(=O)N[C@@H](CCCNC(=N)N)C(=O)N[C@@]1(C)CCCC=CCCC[C@@](C)(C(=O)N[C@@H](Cc2ccccc2)C(=O)N[C@@H](CC(N)=O)C(=O)N[C@@H](C)C(=O)N[C@@H](Cc2ccc(O)cc2)C(=O)N[C@@H](Cc2ccc(O)cc2)C(=O)N[C@@H](C)C(=O)N[C@@H](CCCNC(=N)N)C(=O)N[C@@H](CCCNC(=N)N)C(N)=O)NC(=O)[C@H](CC(=O)O)NC(=O)CNC(=O)[C@H]([C@@H](C)CC)NC1=O)[C@@H](C)CC

Reference: ChEMBL document CHEMBL3875227, “Electrophilic Helical Peptides That Bond Covalently, Irreversibly, and Selectively in a Protein-Protein Interaction Site” (ACS Med Chem Lett, 2017)
